ChEMBL document CHEMBL1127524, “Nitrobenzyl phosphorodiamidates as potential hypoxia-selective alkylating agents” (1994)

Assays:
HT-29 [1] = experiment: Cytotoxicity of compound was evaluated against HT-29 cells under aerobic conditions.; type: functional, Homo sapiens
Summary of the method: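 Human colon carcinoma HT-29 cells (α-MEM, 10% FBS), exponential growth, suspended at 1-2 × 10^5 cells/mL in glass vials; 4 h drug exposure gassed with 97% air/3% CO2; drug from DMSO, controls 1% DMSO; washed, plated, 14-day clonogenic colonies (>50 cells) counted; survival vs untreated; duplicates; IC90 from log-linear portion of survival curve.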

HT-29 [2] = experiment: Cytotoxicity of compound was evaluated against HT-29 cells under hypoxic conditions.; type: functional, Homo sapiens
Summary of the method: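 HT-29 cells at 1-2 × 10^7 cells/mL deoxygenated 10 min at 37 °C in gas-tight syringe, injected into medium degassed 3 h with 97% N2/3% CO2; 4 h exposure under continuous N2/CO2 gassing, run alongside aerobic arm with same drug stock; 1% DMSO controls; 14-day colony formation (>50 cells); survival vs untreated; duplicates; IC90 from log-linear survival curve.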

SMILES: CC(OP(=O)(N(CCCl)CCCl)N(CCCl)CCCl)c1ccc([N+](=O)[O-])cc1 (stereo not given)
- LC90 (HT-29 [1]): >2000 µM
- LC90 (HT-29 [2]): 22 µM

SMILES: O=[N+]([O-])c1ccc(COP(=O)(N(CCCl)CCCl)N(CCCl)CCCl)cc1
- LC90 (HT-29 [1]): 109 µM
- LC90 (HT-29 [2]): 55 µM

SMILES: CN(C)CCCOC(=O)CC(OP(=O)(N(CCCl)CCCl)N(CCCl)CCCl)c1ccc([N+](=O)[O-])cc1 (stereo not given)
- LC90 (HT-29 [1]): 95 µM
- LC90 (HT-29 [2]): 50 µM

SMILES: CCOC(=O)CC(OP(=O)(N(CCCl)CCCl)N(CCCl)CCCl)c1ccc([N+](=O)[O-])cc1 (stereo not given)
- LC90 (HT-29 [1]): 106 µM
- LC90 (HT-29 [2]): 13 µM

SMILES: CN(C)CCOC(=O)CC(OP(=O)(N(CCCl)CCCl)N(CCCl)CCCl)c1ccc([N+](=O)[O-])cc1 (stereo not given)
- LC90 (HT-29 [1]): 55 µM
- LC90 (HT-29 [2]): 34 µM
